In ChEMBL document CHEMBL3745661, “Allosteric inhibitors of Coxsackie virus A24 RNA polymerase” (Bioorg Med Chem, 2016):
The source made the active and inactive calls. No cut-off for these calls is given here.

Assays:
Coxsackievirus A24 [1] = assay: Inhibition of Coxsackievirus A24 RNA polymerase 3D-POL assessed as reduction in uridylylated VPg level at 25 uM after 60 mins by SDS-PAGE analysis
Procedure, shortened: (§1)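 Purified CVA24 3Dpol (1–2 µg) incubated at 30°C with 1 µg synthetic VPg, 0.5 µg polyA template, 10 µM UTP plus α-32P-UTP, and 0.5 mM Mn(II) acetate in 50 mM HEPES pH 7.5, 8% glycerol. Compounds were diluted from DMSO stocks in that buffer first. Reactions were stopped on ice, run on 16% urea Tris-Tricine SDS-PAGE, and VPgpU and VPgpolyU were phosphorimaged relative to DMSO or buffer controls.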

Coxsackievirus A24 [2] = assay: Inhibition of Coxsackievirus A24 RNA polymerase 3D-POL assessed as reduction in VPgpolyU level at 25 uM after 60 mins by SDS-PAGE analysis; procedure, shortened: as §1
[3] = Lipophilicity, log P of the compound; format: physicochemical; details: octanol/water
Dengue virus [4] = assay: Inhibition of Dengue virus RNA polymerase NS5 assessed as reduction in polyU formation at 10 uM by SDS-PAGE analysis
Coxsackievirus A24 [5] = assay: Inhibition of Coxsackievirus A24 RNA polymerase 3D-POL assessed as reduction in VPgpolyU level at 10 uM by SDS-PAGE analysis; procedure, shortened: as §1
Coxsackievirus A24 [6] = assay: Inhibition of Coxsackievirus A24 RNA polymerase 3D-POL assessed as reduction in uridylylated VPg level at 10 uM by SDS-PAGE analysis; procedure, shortened: as §1
Dengue virus [7] = assay: Inhibition of Dengue virus RNA polymerase NS5 assessed as reduction in polyU formation at 20 uM by SDS-PAGE analysis
Coxsackievirus A24 [8] = assay: Inhibition of Coxsackievirus A24 RNA polymerase 3D-POL assessed as reduction in VPgpolyU level at 20 uM by SDS-PAGE analysis; procedure, shortened: as §1
Coxsackievirus A24 [9] = assay: Inhibition of Coxsackievirus A24 RNA polymerase 3D-POL assessed as reduction in uridylylated VPg level at 20 uM by SDS-PAGE analysis; procedure, shortened: as §1

Structure (SMILES)	inhibition (Coxsackievirus A24 [1])	inhibition (Coxsackievirus A24 [2])	logP [3]	further results
O=S(=O)(NC1CCCc2ccccc21)c1cccc2nonc12 (configuration not stated)	inactive	inactive	3.28	
O=C1c2ccccc2S(=O)(=O)N1C[C@@H]1CC(c2ccccc2Cl)=NO1	inactive	inactive	2.71	
O=C(Nc1ccc(OC(F)(F)F)cc1)N1CCN(c2ncccn2)CC1	inactive	inactive	2.96	
Cn1c(=O)oc2cc(S(=O)(=O)Nc3ccccc3Oc3ccccc3Cl)ccc21			4.32	
Cn1c(=O)oc2cc(S(=O)(=O)Nc3cccc4cccnc34)ccc21			1.94	
O=C1/C(=C/c2ccc3c(c2)OCO3)CCC/C1=C\c1ccc2c(c1)OCO2	inactive	inactive	4.75	
c1ccc2c(c1)Nc1nc3ccccc3nc1O2	inactive	inactive	3.46	
c1ccc2c(c1)c1ccccc1c1nn3nnnc3nc21	inactive	inactive	3.16	
Cc1nc(-c2cnccn2)sc1C(=O)N1CCN(C2c3ccccc3-c3ccccc32)CC1	inactive	inactive	3.86	
CC(C)COc1ccc(NS(=O)(=O)c2ccc3c(c2)oc(=O)n3C)cc1Cl			3.77	
O=c1[nH]c2ccc(S(=O)(=O)Nc3cccc(F)c3)cc2o1			2.06	inhibition (Dengue virus [4]): inactive; inhibition (Coxsackievirus A24 [5]): Active; inhibition (Coxsackievirus A24 [6]): Active
Cc1noc(C)c1-c1nc(CN2C(=O)c3ccccc3S2(=O)=O)no1	inactive	inactive	0.51	
CCOc1ccc(Oc2ccc(NS(=O)(=O)c3ccc4c(c3)oc(=O)n4C)cc2)cc1			4.17	
Cn1c(=O)oc2cc(S(=O)(=O)N(CCC(N)=O)c3ccccc3)ccc21			1.23	
O=C(Nc1ccccc1)Nc1ccc(Oc2cccc(C(F)(F)F)c2)nc1	inactive	inactive	5.04	
O=C(CSc1nc2ccccc2o1)N1c2ccccc2Sc2ccccc21	inactive	inactive	6.09	
COC(=O)c1cc(=O)c2cc(NC(=O)c3ccc(OC(F)(F)F)cc3)ccc2[nH]1	inactive	inactive	2.78	
Cn1c(=O)oc2cc(S(=O)(=O)Nc3ccccc3NC(=O)c3ccc(C(C)(C)C)cc3)ccc21			4.54	inhibition (Dengue virus [7]): inactive

Structure (SMILES)	inhibition (Coxsackievirus A24 [1])	inhibition (Coxsackievirus A24 [2])	logP [3]	further results
Cn1c(=O)oc2cc(S(=O)(=O)Nc3ccccc3Sc3ccccc3)ccc21			3.91	
CC1=C(C(=O)N[n+]2cnc3cccc(F)c3c2N)Sc2ccccc2N1	inactive	inactive	-0.39	
O=S(=O)(c1ccccc1)N1CCN(C2c3ccccc3-c3ccccc32)CC1	inactive	inactive	4.26	
O=C(Nc1ccc2oc3ncccc3c(=O)c2c1)c1ccc([N+](=O)[O-])cc1	inactive	inactive	3.5	
C/C(=N/Nc1nnc(-c2ccccc2)c(-c2ccccc2)n1)c1ccco1	inactive	inactive	4.36	
N#Cc1ccc(S(=O)(=O)N2CCNC(=O)[C@H]2CC(=O)Nc2cc(Cl)ccc2Cl)cc1	inactive	inactive	3.54	
O=S(=O)(NNc1cnc2ccccc2n1)c1ccccc1C(F)(F)F	inactive	inactive	3.23	
N#Cc1ccc(N2CCN(S(=O)(=O)c3cccc4nonc34)CC2)cc1	inactive	inactive	2.51	
O=C1c2ccccc2S(=O)(=O)N1CCS(=O)(=O)c1ccc(Cl)cc1Cl	inactive	inactive	2.69	
O=C(NNc1cc(C(F)(F)F)nc2ccccc12)Nc1cccc(Cl)c1	inactive	inactive	5.14	
O=S(=O)(NCc1cc(F)cc2c1OCOC2)c1cccc2nonc12	inactive	inactive	2.2	
CCN(c1ccccc1)S(=O)(=O)c1ccc2[nH]c(=O)oc2c1			3	inhibition (Dengue virus [7]): inactive; inhibition (Coxsackievirus A24 [8]): Active; inhibition (Coxsackievirus A24 [9]): Active
O=C(NCc1nc2ccccc2s1)c1cc(F)cc2c1OCOC2	inactive	inactive	3.12	
COC(=O)Nc1nc2cc(-c3nnc(O)c4ccccc34)ccc2[nH]1	inactive	inactive	2.53	
C[C@@H](CS(=O)(=O)Nc1ccc2c(c1)oc(=O)n2C)c1ccccc1			3.06	
COc1ccc(-c2nc3cc4c(cc3o2)Oc2ccccc2N4)cc1	inactive	inactive	5.09	
Cc1c(S(=O)(=O)N2CCN(C3c4ccccc4-c4ccccc43)CC2)cnn1-c1ccccc1	inactive	inactive	4.13	
